Assay results as given in ChEMBL document CHEMBL3407362, “Design and synthesis of potent and multifunctional aldose reductase inhibitors based on quinoxalinones” (J Med Chem, 2015).
The source made the active and inactive calls. No cut-off for these calls is given here.

Key:
[1] = biological target: Aldo-keto reductase family 1 member B1 (Rattus norvegicus, UniProt P07943); assay: Inhibition of Wistar rat lenses ALR2 using D,L-glyceraldehyde as substrate preincubated for 10 mins before substrate addition measured after 4 mins by spectrophotometry
[2] = species on record: Rattus norvegicus; assay: Selectivity ratio for Wistar rat lenses ALR2 over Wistar rat kidney ALR1; type: tissue-based; conditions: Lens of camera-type eye
[3] = Antioxidant activity assessed as DPPH scavenging activity at 50 uM after 30 mins by UV spectrophotometry; type: physicochemical; conditions: 0.5 h
[4] = Antioxidant activity assessed as DPPH scavenging activity after 30 mins by UV spectrophotometry; type: physicochemical
[5] = system: Brain; assay: Antioxidant activity in rat brain assessed as inhibition of lipid peroxidation by TBARS assay; type: functional, tissue-based
How it was run: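 Fresh rat brain homogenized in ice-cold saline, centrifuged; lipoperoxidation driven by Fe(III)/ascorbic acid, compounds at 100 μM; malondialdehyde measured as TBARS (trichloroacetic acid, then thiobarbituric acid, red color at 532 nm); protein by Coomassie method.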

[6] = Antioxidant activity assessed as DPPH scavenging activity at 10 uM after 30 mins by UV spectrophotometry; type: physicochemical; conditions: 0.5 h
[7] = Antioxidant activity assessed as DPPH scavenging activity at 100 uM after 30 mins by UV spectrophotometry; type: physicochemical; conditions: 0.5 h

Row | Compound | IC50 [1] [nM] | Selectivity ratio [2] | further results
1 | O=C(O)Cn1c(=O)c(-c2ccc(O)cc2O)nc2ccc(Cl)cc21 | 69 |  | 
2 | O=C(O)Cn1c(=O)c(-c2ccc(O)cc2O)nc2ccc(Cc3ccc(F)cc3)cc21 | 3340 |  | 
3 | O=C(O)Cn1c(=O)c(Sc2ccc(Br)cc2)nc2ccc(Cl)cc21 | 326 | 6.1 | 
4 | O=C(O)Cn1c(=O)c(-c2ccc(O)cc2O)nc2cc(F)ccc21 | 63 |  | 
5 | O=C(O)Cn1c(=O)c(Oc2ccccc2)nc2ccccc21 | 468 | 12.5 | 
6 | O=C(O)Cn1c(=O)c(-c2ccc(O)cc2O)nc2ccc(F)cc21 | 32 |  | 
7 | O=C(O)Cn1c(=O)c(-c2ccc(F)cc2)nc2ccc(F)cc21 | 874 |  | 
8 | COc1cc(/C=C/c2nc3ccccc3n(CC(=O)O)c2=O)ccc1O | 419 |  | Activity [3]: 68.8%; IC50 [4]: 24100 nM; inhibition [5]: Active; Activity [6]: 39.6%; Activity [7]: 95.4%
9 | O=C(O)Cn1c(=O)c(-c2ccc(O)cc2O)nc2ccc(Br)cc21 | 91 |  | 
10 | O=C(O)Cn1c(=O)c(Cc2ccccc2)nc2ccccc21 | 1110 |  | 
11 | O=C(O)Cn1c(=O)c(Sc2ccc(Br)cc2)nc2ccccc21 | 296 | 6.9 | 
12 | O=C(O)Cn1c(=O)c(/C=C/c2ccc(O)cc2)nc2ccccc21 | 182 |  | IC50 [4]: 51500 nM; inhibition [5]: Active; Activity [7]: 71.8%
13 | O=C(O)Cn1c(=O)c(-c2ccccc2)nc2ccccc21 | 5980 |  | 
14 | O=C(O)Cn1c(=O)c(-c2c[nH]c3ccccc23)nc2ccccc21 | 639 |  | 
15 | O=C(O)Cn1c(=O)c(-c2c[nH]c3ccccc23)nc2ccc(Br)cc21 | 368 |  | 
16 | O=C(O)Cn1c(=O)c(-c2ccc(F)cc2)nc2ccccc21 | 3380 |  | 
17 | O=C(O)Cn1c(=O)c(Sc2ccc(Cl)cc2)nc2ccccc21 | 273 | 1.9 | 
18 | O=C(O)Cn1c(=O)c(-c2cc3ccccc3s2)nc2ccc(Cl)cc21 | 238 |  | 

Row | Compound | IC50 [1] [nM] | Selectivity ratio [2] | further results
19 | O=C(O)Cn1c(=O)c(-c2ccc(O)cc2O)nc2cc(Br)ccc21 | 139 |  | 
20 | O=C(O)Cn1c(=O)c(Sc2ccc(Br)cc2)nc2ccc(F)cc21 | 191 | 1.9 | 
21 | O=C(O)Cn1c(=O)c(Sc2ccccc2)nc2ccccc21 | 421 | 2.7 | 
22 | O=C(O)Cn1c(=O)c(-c2ccc(F)cc2)nc2ccc(Cl)cc21 | 1520 |  | 
23 | O=C(O)Cn1c(=O)c(-c2ccc(F)cc2)nc2ccc(-c3ccc(F)cc3)cc21 | 2130 |  | 
24 | COc1ccc(/C=C/c2nc3ccccc3n(CC(=O)O)c2=O)cc1 | 4180 |  | 
25 | O=C(O)Cn1c(=O)c(-c2ccc(O)cc2)nc2ccccc21 | 2590 |  | 
26 | O=C(O)Cn1c(=O)c(CCc2ccc(O)cc2)nc2ccc(F)cc21 | 652 |  | Activity [7]: 14.7%
27 | O=C(O)Cn1c(=O)c(Sc2ccc(Cl)cc2)nc2ccc(Cl)cc21 | 158 | 5.1 | 
28 | O=C(O)Cn1c(=O)c(Sc2ccc(Cl)cc2)nc2ccc(Br)cc21 | 395 | 8.3 | 
29 | O=C(O)Cn1c(=O)c(-c2ccc(O)cc2O)nc2ccccc21 | 397 |  | 
30 | O=C(O)Cn1c(=O)c(Sc2ccc(Br)cc2)nc2ccc(Br)cc21 | 467 | 3.7 | 
31 | O=C(O)Cn1c(=O)c(-c2ccc(O)cc2O)nc2cc(Cl)ccc21 | 95 |  | 
32 | O=C(O)Cn1c(=O)c(/C=C/c2ccc(O)cc2)nc2ccc(F)cc21 | 153 |  | inhibition [5]: Active; Activity [7]: 67.2%
33 | O=C(O)Cn1c(=O)c(CCc2ccc(O)cc2)nc2ccccc21 | 798 |  | Activity [7]: 16.2%
34 | O=C(O)Cn1c(=O)c(Sc2ccc(Cl)cc2)nc2ccc(F)cc21 | 56 | 3.1 | 
35 | O=C(O)Cn1c(=O)c(Sc2ccc(Br)cc2)nc2cc(Br)ccc21 | 319 | 10.2 | 
